Among the data in PubChem BioAssay are outcome, potentiation and activation values, retold here.

Active and inactive are the calls of the source.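 Rule for the calls, unless noted: active = duplicate-averaged activation above buffer control mean plus 5 SD of those controls; inactive = the rest.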

A short description of assay [1]: nonspecific flux increase, KCNQ1-free cells – parental CHO cells, counter-screen for KCNQ1 potentiator project (AID 493006).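 For activation: fluorescence ratio of max minus min over baseline after K+ and Tl+ depolarization.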 As to conditions: parental CHO-K1 cells, FluxOR thallium flux, at 10 µM; stronger effect = higher value. An outline of the steps:
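Benchmarks – buffer and R-L3 controls · Assay system – untransfected host CHO-K1 cells with FluxOR thallium dye · Measure – fluorescence change ratio scaled 0% buffer, 100% R-L3 · Technique – kinetic thallium-flux fluorescence · Timing – overnight 37 °C plating, 90 min RT dye, 20 min compound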
(A counterscreen serves to expose hits that act by an unwanted route or on another target.)

Assay [2] deals with Potassium voltage-gated channel subfamily KQT member 1 (Homo sapiens) (UniProt P51787). The assay can be described thus: enhancement of KCNQ1 channel thallium flux – FluxOR thallium flux, CHO cells, duplicates, confirmation (AID 493007;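 active = potentiation averaged over duplicate wells exceeding buffer-only control mean by more than 3 SD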;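 for outcome: cells depolarized by a potassium plus thallium sulfate stimulus after compound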). As to conditions: KCNQ1 cell line, FluxOR thallium flux fluorescence, at 10 µM; stronger effect = higher value, % of reference activator effect, buffer zero. In outline:
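Material: CHO cells stably expressing the KCNQ1 potassium channel / Times: dye 90 min then compound 20 min, both at room temperature / Detection: kinetic thallium influx fluorescence with FluxOR dye, 10 s baseline, 110 s post-stimulus / Benchmarks: buffer-only wells as 0% and R-L3 activator as 100% / Replicates: each compound tested in duplicate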

The target in assay [3] is Potassium voltage-gated channel subfamily KQT member 2 (Rattus norvegicus) (UniProt O88943). Nature of the assay: KCNQ2 thallium flux enhancement – KCNQ2-CHO-K1 cells, selectivity assay for KCNQ1 potentiator project (AID 493009;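 active = mean duplicate potentiation above the buffer control mean plus 5 SD of buffer wells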;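 note: assay conditions were tuned for KCNQ1 rather than KCNQ2 modulators; signal is max minus min fluorescence divided by baseline after thallium stimulus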). The conditions noted are these: FluxOR thallium flux fluorescence, at 10 µM; stronger effect = higher value, scaled: buffer 0, activator control 100.
Assay [4] has as its target Potassium voltage-gated channel subfamily KQT member 1 (Homo sapiens) (UniProt P51787). The assay can be described thus: KCNQ1 activators by electrophysiology – IonWorks patch clamp, KCNQ1-CHO cells, orthogonal assay for KCNQ1 potentiator project, confirmation (AID 493184;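 active = current rise at least 3 SD above the untreated control mean in each of two repeat wells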). The conditions noted are these: automated patch clamp current, at 10 µM; stronger effect = higher value. In outline:
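Probe or stimulus: depolarizing pulse to +40 mV from -90 mV; Material: CHO cells carrying KCNQ1; Compound: one dose, 10 µM final; Signal: automated voltage clamp, amphotericin B perforated patch; Read-out basis: percent current increase versus pre-compound level; Buffer or medium: pH 7.4 external bath; Replication: duplicates.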
For orientation: In patch-clamp work, channel activity is measured electrically.

Chain of Potassium voltage-gated channel subfamily KQT member 2 (Rattus norvegicus) (O88943 whole entry, looked up): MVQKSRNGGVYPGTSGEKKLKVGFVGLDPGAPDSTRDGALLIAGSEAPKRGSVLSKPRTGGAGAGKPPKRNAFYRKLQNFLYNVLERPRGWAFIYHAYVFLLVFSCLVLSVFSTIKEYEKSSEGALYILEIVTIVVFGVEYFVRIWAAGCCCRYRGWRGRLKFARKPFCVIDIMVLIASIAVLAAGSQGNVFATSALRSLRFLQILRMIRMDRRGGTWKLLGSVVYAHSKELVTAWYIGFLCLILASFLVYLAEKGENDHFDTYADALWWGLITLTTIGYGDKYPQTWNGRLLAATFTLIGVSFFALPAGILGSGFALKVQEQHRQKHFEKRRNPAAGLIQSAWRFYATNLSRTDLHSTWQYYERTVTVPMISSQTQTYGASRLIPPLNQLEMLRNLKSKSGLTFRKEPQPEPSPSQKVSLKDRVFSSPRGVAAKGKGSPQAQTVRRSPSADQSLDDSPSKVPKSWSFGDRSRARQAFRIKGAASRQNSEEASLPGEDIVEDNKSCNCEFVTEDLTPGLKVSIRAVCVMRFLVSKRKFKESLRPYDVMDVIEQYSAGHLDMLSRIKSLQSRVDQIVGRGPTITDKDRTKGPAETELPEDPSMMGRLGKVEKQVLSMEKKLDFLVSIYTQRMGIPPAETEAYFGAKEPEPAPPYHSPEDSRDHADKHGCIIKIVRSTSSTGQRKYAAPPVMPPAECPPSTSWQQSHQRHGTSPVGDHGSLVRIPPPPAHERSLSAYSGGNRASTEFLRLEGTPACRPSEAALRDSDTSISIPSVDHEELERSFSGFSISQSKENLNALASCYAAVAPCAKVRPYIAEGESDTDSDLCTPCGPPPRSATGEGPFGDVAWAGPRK
Chain of Potassium voltage-gated channel subfamily KQT member 1 (Homo sapiens) (P51787 whole entry, looked up): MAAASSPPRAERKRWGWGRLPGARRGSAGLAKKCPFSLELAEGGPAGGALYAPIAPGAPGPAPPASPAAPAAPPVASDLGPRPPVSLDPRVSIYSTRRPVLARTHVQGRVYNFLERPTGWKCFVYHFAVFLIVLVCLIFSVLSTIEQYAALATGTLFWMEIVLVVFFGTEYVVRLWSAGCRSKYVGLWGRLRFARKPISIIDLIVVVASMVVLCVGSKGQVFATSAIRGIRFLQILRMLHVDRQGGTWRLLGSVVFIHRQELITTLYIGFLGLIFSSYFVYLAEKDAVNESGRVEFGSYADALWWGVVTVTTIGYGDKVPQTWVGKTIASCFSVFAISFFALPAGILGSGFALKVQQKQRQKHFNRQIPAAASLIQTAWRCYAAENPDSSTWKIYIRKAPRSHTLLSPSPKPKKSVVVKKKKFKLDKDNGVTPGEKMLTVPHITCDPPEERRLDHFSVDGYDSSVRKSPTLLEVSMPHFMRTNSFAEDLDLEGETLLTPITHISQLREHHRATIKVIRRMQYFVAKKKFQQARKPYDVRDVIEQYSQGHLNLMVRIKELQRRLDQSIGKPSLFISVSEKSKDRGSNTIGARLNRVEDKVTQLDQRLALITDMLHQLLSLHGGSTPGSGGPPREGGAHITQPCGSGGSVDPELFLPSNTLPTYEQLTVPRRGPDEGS

In the case of `Oc1oc(-c2cccc3ccccc23)nc1/C=N/c1nccs1`, the result in assay [1] and in assay [4] was inactive. Besides, the potentiation in assay [2] was 48.5% (active); in assay [3], 164% (active).

Regarding `Fc1ccccc1/C=N/NC(=S)Nc1ccc(Cl)cc1Cl`, the result in assay [1], in assay [3] and in assay [4] was inactive. In assay [2], the potentiation is 66.5% (active).

For the compound `CCn1c(=S)[nH]c2scc(-c3cccs3)c2c1=O`, the activation in assay [1] was 548% (active). In addition, the potentiation in assay [2] is 246% (active); in assay [3], 528% (active). Moreover, the outcome in assay [4] was inactive.

With `CN1C(=O)C2(Oc3ccccc3C3CC(c4ccccc4)=NN32)c2ccccc21` (stereo not given), the outcome in assay [1], in assay [2], in assay [3] and in assay [4] was inactive.

For `Cc1ccc(NC(=O)CN(C)C(=O)CCOc2ccccc2C)cc1`, the result in assay [1], in assay [2], in assay [3] and in assay [4] was inactive.

Take `O=Cc1cc2ccccc2nc1SCCCF`: the outcome in assay [1], in assay [2], in assay [3] and in assay [4] was inactive.

For the compound `Cc1ccc(/C=C/C(=O)c2ccccc(=O)c2O)c(C)c1`, the activation in assay [1] is 244% (active). Besides, the figures for the potentiation in assay [2] and in assay [3] were 118% (active) and 280% (active), respectively. In assay [4], the outcome was inactive.

Regarding `CC(=O)NC1=C(NC2CCS(=O)(=O)C2)C(=O)c2ccccc2C1=O` (stereo not given), the result in assay [1], in assay [2], in assay [3] and in assay [4] was inactive.

Turning to `Nc1cc(=O)[nH]c(SCC(=O)N2CCN(S(=O)(=O)c3ccc4ccccc4c3)CC2)n1`, the outcome in assay [1], in assay [2], in assay [3] and in assay [4] was inactive.

For the compound `C=CCn1c(=S)[nH]c2sc3c(c2c1=O)CCCC3`, the activation in assay [1] is 294% (active). In addition, the potentiation is 97% (active) in assay [2] and 294% (active) in assay [3]. In assay [4], the result was inactive.

Take `CCOC(=O)c1cnc2c(C)c(Cl)ccc2c1N1CCN(CC)CC1`: the result in assay [1], in assay [2], in assay [3] and in assay [4] was inactive.

For the compound `CC(C)CC(=O)NC(=S)Nc1nc(-c2cccc3ccccc23)cs1`, the result in assay [1] and in assay [4] was inactive. Besides, the results for the potentiation in assay [2] and in assay [3] were 60% (active) and 156% (active), respectively.

For the compound `Cc1ccc(NC(=O)C(=O)NNC(=O)c2ccccc2C)cc1Cl`, in assay [1], the activation is 304% (active). Also, the potentiation in assay [2] was 112% (active); in assay [3], 400% (active). In addition, the result in assay [4] was inactive.

In the case of `Cc1sc2nc(C(C)C)nc(SCC(=O)NCc3ccco3)c2c1C`, in assay [1], the activation was 276% (active). Further, the potentiation in assay [2] was 85.5% (active); in assay [3], 280% (active). Also, the result in assay [4] was inactive.

`CCN(CC)S(=O)(=O)c1cc(OC)ccc1N=Nc1ccc(O)c2ncccc12`: the outcome in assay [1] and in assay [4] was inactive. Besides, the potentiation in assay [2] was 37.5% (active); in assay [3], 148% (active).

As to `S=c1[nH]nc(CSc2nc3ccccc3s2)n1C1CCCCC1`, the activation in assay [1] is 142% (active). For the same compound, the potentiation in assay [2] was 31% (active); in assay [3], 147% (active). For the same compound, the result in assay [4] was inactive.

Consider `Cc1ccc(-c2ccc(=O)n(Cc3cccc(Br)c3)n2)cc1`, for which the outcome in assay [1], in assay [2], in assay [3] and in assay [4] was inactive.

Take `Cc1c(C(=O)NC(=S)NCc2cccnc2)oc2ccccc12`: the result in assay [1], in assay [2], in assay [3] and in assay [4] was inactive.

`COc1ccc(CN2C(=O)C(C)S/C2=N/N=C/c2ccco2)cc1` (stereo not given): the result in assay [1], in assay [2], in assay [3] and in assay [4] was inactive.

On to `O=c1c2ccccc2nc(-c2ccc(Cl)c(Cl)c2)n1O`, for which the activation in assay [1] was 518% (active). Besides, the potentiation is 244% (active) in assay [2] and 558% (active) in assay [3]. In addition, in assay [4], the result was inactive.

Regarding `O=S(=O)(NCCOc1ccccc1)c1ccc2ccccc2c1`, the outcome in assay [1], in assay [2], in assay [3] and in assay [4] was inactive.

With `O=C1c2ccccc2NC(c2ccccc2O)N1O` (stereo not given), the activation in assay [1] was 248% (active). The potentiation in assay [2] was 82% (active); in assay [3], 262% (active). Besides, the outcome in assay [4] was inactive.

With `CCCN1C(=O)/C(=C/c2ccc(C)s2)NC1=S`, the activation in assay [1] was 395% (active). Moreover, the potentiation is 194% (active) in assay [2] and 412% (active) in assay [3]. For the same compound, the result in assay [4] was inactive.

With `O=C(CSc1nc2ccccc2s1)c1cc2ccccc2o1`, the outcome in assay [1], in assay [2], in assay [3] and in assay [4] was inactive.

Turning to `COc1ccc(C)c2sc(NC(=O)C3=COCCO3)nc12`, the result in assay [1], in assay [2], in assay [3] and in assay [4] was inactive.

`COc1cc(Br)cc(C=Nc2cccc(C(F)(F)F)c2)c1O`: the result in assay [1], in assay [2], in assay [3] and in assay [4] was inactive.

Consider `O=C(NC(=S)Nc1ccc(N2CCCCC2)c(Cl)c1)c1cccs1`, for which the activation in assay [1] is 138% (active). The potentiation in assay [2] was 120% (active); in assay [3], 232% (active). Further, in assay [4], the outcome was inactive.

Take `COc1ccccc1NC(=O)C(=O)NNC(=O)COc1ccc2ccccc2c1`: the activation in assay [1] was 442% (active). Besides, the potentiation in assay [2] is 174% (active); in assay [3], 555% (active). The result in assay [4] was inactive.

As for `CCC(C(=O)OCC(=O)NC(=O)NC(C)(C)C)c1ccccc1` (stereo not given), the outcome in assay [1], in assay [2], in assay [3] and in assay [4] was inactive.

With `CC1CCc2c(sc(NS(=O)(=O)c3ccccc3)c2C(=O)OC(C)C)C1` (stereo not given), the activation in assay [1] was 284% (active). Also, the potentiation in assay [2] was 156% (active); in assay [3], 380% (active). The outcome in assay [4] was inactive.
